Measured values taken from ChEMBL document CHEMBL1151248, “New lignans from the roots of Valeriana prionophylla with antioxidative and vasorelaxant activities” (2004).

Experiments:
Aorta [1] = assay: Vasorelaxant activity on Wistar rat aorta ring assessed as inhibition of phenylephrine-induced contraction at 100 uM in absence of endothelium; assay type: functional; set-up: scale not given: the % may be the effect or the level left
Aorta [2] = assay: Vasorelaxant activity on Wistar rat aorta ring assessed as inhibition of phenylephrine-induced contraction at 100 uM in presence of endothelium; assay type: functional; set-up: scale not given: the % may be the effect or the level left
[3] = Antioxidant activity against iodophenol-induced chemiluminescence by horseradish peroxidase/perborate/luminol system; assay type: functional
In short: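 Total antioxidant capacity read by enhanced chemiluminescence. Reagent was assay buffer plus tablets A and B, which supply luminol, p-iodophenol enhancer and perborate oxidant. Values come from a Trolox standard curve (Trolox 20 μg mL⁻¹ in H2O) and are reported as mM Trolox equivalent; n=3.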

[4] = Antioxidant activity assessed as ABTS radical scavenging activity after 1 min by TEAC method

Structure (SMILES)	Activity (Aorta [1]) [%]	Activity (Aorta [2]) [%]	Activity [3] [mM]	Activity [4] [mM]
COc1cc([C@H]2OC[C@]3(O)[C@@H](c4ccc(O[C@@H]5O[C@H](CO)[C@@H](O)[C@H](O)[C@H]5O)c(OC)c4)OC[C@]23O)ccc1O	0	20.4	1.84	2.92
COc1cc([C@H]2OC[C@]3(O)[C@@H](c4ccc(O)c(OC)c4)OC[C@]23O)ccc1O [PRINSEPIOL]	5.3	29.3	6.7	5.33
C[C@@H]1O[C@@H](O[C@@H]2[C@@H](O)[C@H](OCCc3ccc(O)c(O)c3)O[C@H](CO)[C@H]2OC(=O)/C=C/c2ccc(O)c(O)c2)[C@H](O)[C@H](O)[C@H]1O			8.2	5.3
COc1cc([C@H]2OC[C@]3(O)[C@@H](c4ccc(O)c(OC)c4)OC[C@H]23)ccc1O	29	24.4	6.31	5.1
COc1cc([C@H]2OC[C@@H]3[C@@H](c4ccc(O[C@@H]5O[C@H](CO)[C@@H](O)[C@H](O)[C@H]5O)c(OC)c4)OC[C@]23O)ccc1O	1.7	2.5	1.44	2.51
